≈ marks a conversion by molar mass, not a printed value.
How the values were obtained:
Format in all cases: functional
Streptococcus pneumoniae [1] = assay: Antimicrobial activity against extended spectrum beta-lactamases-producing Streptococcus pneumoniae 10-1 after 18-24 hrs by two-fold serial dilution method
Outline: (§1)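 Agar-medium twofold serial dilution against Gram-positive and Gram-negative strains; MIC taken as the lowest compound concentration giving complete inhibition of bacterial growth after incubation at 35 °C for 18-24 h.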

Pseudomonas aeruginosa [2] = assay: Antimicrobial activity against Pseudomonas aeruginosa 10-12 after 18-24 hrs by two-fold serial dilution method; outline: as §1
Klebsiella pneumoniae [3] = assay: Antimicrobial activity against Klebsiella pneumoniae 10-4 after 18-24 hrs by two-fold serial dilution method; outline: as §1
[4] = system: Staphylococcus epidermidis; assay: Antimicrobial activity against extended spectrum beta-lactamases-producing methicillin-resistant Staphylococcus epidermidis 10-13 after 18-24 hrs by two-fold serial dilution method
Outline: (§2)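 Agar twofold serial dilution MIC against clinical isolates. MIC was taken as the lowest concentration giving complete inhibition of bacterial growth after incubation at 35 °C for 18-24 h.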

[5] = system: Staphylococcus epidermidis; assay: Antimicrobial activity against extended spectrum beta-lactamases-producing methicillin-sensitive Staphylococcus epidermidis 10-13 after 18-24 hrs by two-fold serial dilution method; outline: as §1
Staphylococcus aureus [6] = assay: Antimicrobial activity against extended spectrum beta-lactamases-producing methicillin-resistant Staphylococcus aureus 10-11 after 18-24 hrs by two-fold serial dilution method; outline: as §2
Escherichia coli [7] = assay: Antimicrobial activity against Escherichia coli 10-2 after 18-24 hrs by two-fold serial dilution method; outline: as §1
Streptococcus pneumoniae [8] = assay: Antimicrobial activity against extended spectrum beta-lactamases-producing Streptococcus pneumoniae 10-4 after 18-24 hrs by two-fold serial dilution method; outline: as §1
Enterococcus faecium [9] = assay: Antimicrobial activity against Enterococcus faecium 10-9 after 18-24 hrs by two-fold serial dilution method; outline: as §1
Staphylococcus aureus [10] = assay: Antimicrobial activity against extended spectrum beta-lactamases-producing methicillin-sensitive Staphylococcus aureus 10-14 after 18-24 hrs by two-fold serial dilution method; outline: as §1
[11] = system: Staphylococcus epidermidis; assay: Antimicrobial activity against methicillin-resistant Staphylococcus epidermidis clinical isolate after 18-24 hrs by two-fold serial dilution method
Klebsiella pneumoniae [12] = assay: Antimicrobial activity against extended spectrum beta-lactamases-producing Klebsiella pneumoniae 10-2 after 18-24 hrs by two-fold serial dilution method; outline: as §1
Staphylococcus aureus [13] = assay: Antimicrobial activity against extended spectrum beta-lactamases-producing methicillin-resistant Staphylococcus aureus 10-15 after 18-24 hrs by two-fold serial dilution method; outline: as §2
[14] = system: Staphylococcus epidermidis; assay: Antimicrobial activity against extended spectrum beta-lactamases-producing methicillin-sensitive Staphylococcus epidermidis 10-11 after 18-24 hrs by two-fold serial dilution method; outline: as §1
Pseudomonas aeruginosa [15] = assay: Antimicrobial activity against extended spectrum beta-lactamases-producing Pseudomonas aeruginosa 10-20 after 18-24 hrs by two-fold serial dilution method; outline: as §1
Klebsiella pneumoniae [16] = assay: Antimicrobial activity against Klebsiella pneumoniae 10-2 after 18-24 hrs by two-fold serial dilution method; outline: as §1
Escherichia coli [17] = assay: Antimicrobial activity against extended spectrum beta-lactamases-producing Escherichia coli 10-4 after 18-24 hrs by two-fold serial dilution method; outline: as §1
Escherichia coli [18] = assay: Antimicrobial activity against extended spectrum beta-lactamases-producing Escherichia coli 10-3 after 18-24 hrs by two-fold serial dilution method; outline: as §1
Klebsiella pneumoniae [19] = assay: Antimicrobial activity against Klebsiella pneumoniae 10-3 after 18-24 hrs by two-fold serial dilution method; outline: as §1
Staphylococcus aureus [20] = assay: Antimicrobial activity against methicillin-resistant Staphylococcus aureus clinical isolate after 18-24 hrs by two-fold serial dilution method; outline: as §2
Enterococcus faecium [21] = assay: Antimicrobial activity against Enterococcus faecium 10-5 after 18-24 hrs by two-fold serial dilution method; outline: as §1
Enterococcus faecalis [22] = assay: Antimicrobial activity against Enterococcus faecalis 10-6 after 18-24 hrs by two-fold serial dilution method; outline: as §1
Escherichia coli [23] = assay: Antimicrobial activity against Escherichia coli ATCC 25922 after 18-24 hrs by two-fold serial dilution method; outline: as §1
[24] = system: Staphylococcus epidermidis; assay: Antimicrobial activity against extended spectrum beta-lactamases-producing methicillin-sensitive Staphylococcus epidermidis 10-15 after 18-24 hrs by two-fold serial dilution method; outline: as §1
Enterococcus faecalis [25] = assay: Antimicrobial activity against Enterococcus faecalis 10-5 after 18-24 hrs by two-fold serial dilution method; outline: as §1
Escherichia coli [26] = assay: Antimicrobial activity against Escherichia coli 10-3 after 18-24 hrs by two-fold serial dilution method; outline: as §1
Escherichia coli [27] = assay: Antimicrobial activity against extended spectrum beta-lactamases-producing Escherichia coli 10-2 after 18-24 hrs by two-fold serial dilution method; outline: as §1
Klebsiella pneumoniae [28] = assay: Antimicrobial activity against extended spectrum beta-lactamases-producing Klebsiella pneumoniae 10-1 after 18-24 hrs by two-fold serial dilution method; outline: as §1
Pseudomonas aeruginosa [29] = assay: Antimicrobial activity against extended spectrum beta-lactamases-producing Pseudomonas aeruginosa 10-18 after 18-24 hrs by two-fold serial dilution method; outline: as §1
Enterococcus faecalis [30] = assay: Antimicrobial activity against Enterococcus faecalis 10-7 after 18-24 hrs by two-fold serial dilution method; outline: as §1
[31] = system: Staphylococcus epidermidis; assay: Antimicrobial activity against extended spectrum beta-lactamases-producing methicillin-resistant Staphylococcus epidermidis 10-10 after 18-24 hrs by two-fold serial dilution method; outline: as §2
Klebsiella pneumoniae [32] = assay: Antimicrobial activity against extended spectrum beta-lactamases-producing Klebsiella pneumoniae 10-3 after 18-24 hrs by two-fold serial dilution method; outline: as §1
Staphylococcus aureus [33] = assay: Antimicrobial activity against Staphylococcus aureus ATCC […] after 18-24 hrs by two-fold serial dilution method; outline: as §1
Staphylococcus aureus [34] = assay: Antimicrobial activity against extended spectrum beta-lactamases-producing methicillin-sensitive Staphylococcus aureus 10-13 after 18-24 hrs by two-fold serial dilution method; outline: as §1
Pseudomonas aeruginosa [35] = assay: Antimicrobial activity against extended spectrum beta-lactamases-producing Pseudomonas aeruginosa 10-15 after 18-24 hrs by two-fold serial dilution method; outline: as §1
Escherichia coli [36] = assay: Antimicrobial activity against Escherichia coli 10-1 after 18-24 hrs by two-fold serial dilution method; outline: as §1
Pseudomonas aeruginosa [37] = assay: Antimicrobial activity against extended spectrum beta-lactamases-producing Pseudomonas aeruginosa 10-9 after 18-24 hrs by two-fold serial dilution method; outline: as §1
Pseudomonas aeruginosa [38] = assay: Antimicrobial activity against extended spectrum beta-lactamases-producing Pseudomonas aeruginosa 10-5 after 18-24 hrs by two-fold serial dilution method; outline: as §1

SMILES	MIC (Streptococcus pneumoniae [1]) [µg/mL]	MIC (Pseudomonas aeruginosa [2]) [µg/mL]	MIC (Klebsiella pneumoniae [3]) [µg/mL]	MIC [4] [µg/mL]	MIC [5] [µg/mL]	MIC (Staphylococcus aureus [6]) [µg/mL]	MIC (Escherichia coli [7]) [µg/mL]	MIC (Streptococcus pneumoniae [8]) [µg/mL]	MIC (Enterococcus faecium [9]) [µg/mL]	MIC (Staphylococcus aureus [10]) [µg/mL]	MIC (Klebsiella pneumoniae [12]) [µg/mL]	MIC (Staphylococcus aureus [13]) [µg/mL]	MIC [14] [µg/mL]	MIC (Pseudomonas aeruginosa [15]) [µg/mL]	MIC (Klebsiella pneumoniae [16]) [µg/mL]	MIC (Escherichia coli [17]) [µg/mL]	MIC (Escherichia coli [18]) [µg/mL]	MIC (Klebsiella pneumoniae [19]) [µg/mL]	MIC (Enterococcus faecium [21]) [µg/mL]	MIC (Enterococcus faecalis [22]) [µg/mL]	further results
CO/N=C1\CN(c2nc3c(cc2F)c(=O)c(C(=O)O)cn3C2CC2)CC1CN (centres undefined) [GEMIFLOXACIN]	2 (≈ 5.14 µM)	0.03 (≈ 0.077 µM)	32 (≈ 82.2 µM)	0.5 (≈ 1.28 µM)	1 (≈ 2.57 µM)	4 (≈ 10.3 µM)	0.5 (≈ 1.28 µM)	2 (≈ 5.14 µM)	8 (≈ 20.5 µM)	0.06 (≈ 0.154 µM)	16 (≈ 41.1 µM)	1 (≈ 2.57 µM)	16 (≈ 41.1 µM)	0.5 (≈ 1.28 µM)	0.5 (≈ 1.28 µM)	8 (≈ 20.5 µM)	2 (≈ 5.14 µM)	8 (≈ 20.5 µM)	8 (≈ 20.5 µM)	8 (≈ 20.5 µM)	MIC50 [11]: 0.25 µg/mL (≈ 0.642 µM); MIC90 [11]: 8 µg/mL (≈ 20.5 µM); MIC50 (Staphylococcus aureus [20]): 2 µg/mL (≈ 5.14 µM); MIC90 (Staphylococcus aureus [20]): 8 µg/mL (≈ 20.5 µM); MIC (Escherichia coli [23]): 0.03 µg/mL (≈ 0.077 µM); MIC [24]: 16 µg/mL (≈ 41.1 µM); MIC (Enterococcus faecalis [25]): 1 µg/mL (≈ 2.57 µM); MIC (Escherichia coli [26]): 0.5 µg/mL (≈ 1.28 µM); MIC (Escherichia coli [27]): 16 µg/mL (≈ 41.1 µM); MIC (Klebsiella pneumoniae [28]): 16 µg/mL (≈ 41.1 µM); MIC (Pseudomonas aeruginosa [29]): 2 µg/mL (≈ 5.14 µM); MIC (Enterococcus faecalis [30]): 2 µg/mL (≈ 5.14 µM); MIC [31]: 2 µg/mL (≈ 5.14 µM); MIC (Klebsiella pneumoniae [32]): 16 µg/mL (≈ 41.1 µM); MIC (Staphylococcus aureus [33]): 0.06 µg/mL (≈ 0.154 µM); MIC (Staphylococcus aureus [34]): 0.25 µg/mL (≈ 0.642 µM); MIC (Pseudomonas aeruginosa [35]): 1 µg/mL (≈ 2.57 µM); MIC (Escherichia coli [36]): 8 µg/mL (≈ 20.5 µM); MIC (Pseudomonas aeruginosa [37]): 0.5 µg/mL (≈ 1.28 µM); MIC (Pseudomonas aeruginosa [38]): 0.5 µg/mL (≈ 1.28 µM)
COc1cccc(CO/N=C2\CN(c3nc4c(cc3F)c(=O)c(C(=O)O)cn4C3CC3)CC2CN)c1OC.CS(=O)(=O)O (racemic)	0.125	8	> 128	0.25	0.06	1	16	0.06	4	0.06	> 128	4	0.25	8	128	2	32	2	4	4	MIC50 (Staphylococcus aureus [20]): 1 µg/mL; MIC90 (Staphylococcus aureus [20]): 4 µg/mL; MIC (Escherichia coli [23]): 0.125 µg/mL; MIC [24]: 4 µg/mL; MIC (Enterococcus faecalis [25]): 0.25 µg/mL; MIC (Escherichia coli [26]): 16 µg/mL; MIC (Escherichia coli [27]): > 128 µg/mL; MIC (Klebsiella pneumoniae [28]): > 128 µg/mL; MIC (Pseudomonas aeruginosa [29]): 4 µg/mL; MIC (Enterococcus faecalis [30]): 1 µg/mL; MIC [31]: 0.5 µg/mL; MIC (Klebsiella pneumoniae [32]): > 128 µg/mL; MIC (Staphylococcus aureus [33]): 0.015 µg/mL; MIC (Staphylococcus aureus [34]): 0.03 µg/mL; MIC (Pseudomonas aeruginosa [35]): 8 µg/mL; MIC (Escherichia coli [36]): > 128 µg/mL; MIC (Pseudomonas aeruginosa [37]): 4 µg/mL; MIC (Pseudomonas aeruginosa [38]): 4 µg/mL
COc1cc(F)c(CO/N=C2\CN(c3nc4c(cc3F)c(=O)c(C(=O)O)cn4C3CC3)CC2CN)cc1OC.CS(=O)(=O)O (racemic)	0.25	> 128	> 128	0.25	0.03	1	> 128	0.03	8	0.03	> 128	0.125	1	> 128	> 128	> 128	> 128	> 128	4	2	MIC (Escherichia coli [23]): 0.125 µg/mL; MIC [24]: 2 µg/mL; MIC (Enterococcus faecalis [25]): 0.25 µg/mL; MIC (Escherichia coli [26]): > 128 µg/mL; MIC (Escherichia coli [27]): > 128 µg/mL; MIC (Klebsiella pneumoniae [28]): > 128 µg/mL; MIC (Pseudomonas aeruginosa [29]): > 128 µg/mL; MIC (Enterococcus faecalis [30]): 1 µg/mL; MIC [31]: 0.5 µg/mL; MIC (Klebsiella pneumoniae [32]): > 128 µg/mL; MIC (Staphylococcus aureus [33]): 0.03 µg/mL; MIC (Staphylococcus aureus [34]): 0.03 µg/mL; MIC (Pseudomonas aeruginosa [35]): > 128 µg/mL; MIC (Escherichia coli [36]): > 128 µg/mL; MIC (Pseudomonas aeruginosa [37]): > 128 µg/mL; MIC (Pseudomonas aeruginosa [38]): > 128 µg/mL

From ChEMBL document CHEMBL2062435, “Synthesis and in vitro antibacterial activity of gemifloxacin derivatives containing a substituted benzyloxime moiety” (2012)
